Active and inactive are the calls of the source. The calls are words filed in the database; no cut-off is given here.
Tests used:
[1] = biological target: Hydroxycarboxylic acid receptor 3 (Homo sapiens) (UniProt P49019); assay: Agonist activity at human GPR109b assessed as decrease in forskolin-stimulated cAMP production by HTRF assay; assay type: functional
Cytochrome P450 2D6 = Cytochrome P450 2D6 (Homo sapiens, UniProt P10635); assay: Activity at CYP2D6; assay type: ADME
Cytochrome P450 2C9 = Cytochrome P450 2C9 (Homo sapiens, UniProt P11712); assay: Activity at CYP2C9; assay type: ADME
Chain of Cytochrome P450 2C9 (P11712 whole entry): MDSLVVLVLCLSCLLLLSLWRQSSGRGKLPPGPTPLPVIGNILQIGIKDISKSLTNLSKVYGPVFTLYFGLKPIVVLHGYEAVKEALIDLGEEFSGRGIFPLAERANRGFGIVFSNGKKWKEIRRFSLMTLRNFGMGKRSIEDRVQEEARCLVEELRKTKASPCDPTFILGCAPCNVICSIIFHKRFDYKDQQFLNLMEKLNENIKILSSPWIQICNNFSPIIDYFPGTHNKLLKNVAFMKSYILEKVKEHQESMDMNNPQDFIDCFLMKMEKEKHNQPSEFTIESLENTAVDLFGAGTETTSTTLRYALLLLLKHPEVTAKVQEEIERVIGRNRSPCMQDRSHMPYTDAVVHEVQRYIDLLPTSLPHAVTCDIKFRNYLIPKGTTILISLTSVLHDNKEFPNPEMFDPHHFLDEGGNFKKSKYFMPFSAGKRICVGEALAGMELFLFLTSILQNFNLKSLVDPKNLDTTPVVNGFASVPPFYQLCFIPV

[2] = Terminal half life in mouse; assay type: ADME, organism-based; conditions: in vivo, read-out: beta t1/2 (converted)
Rattus norvegicus = assay: Dose normalized Cmax in Sprague-Dawley rat at 10 mg/kg, po; assay type: ADME, organism-based; parameters: dose 10 mg/kg, route oral; conditions: in vivo
In short: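 Male Sprague-Dawley rats were dosed at 10 mg/kg po or 2 mg/kg iv in 80% PEG400/20% phosphate-buffered saline, fasted overnight before the oral dose. Jugular blood was sampled serially from 0.25 to 21 h over 24 h, and heparinized plasma was prepared. Drug was assayed by HPLC/MS/MS (quantitation range 1–2000 ng/mL).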

[3] = Plasma clearance in dog; assay type: ADME, organism-based, Canis lupus familiaris
Rhesus monkey = assay: Dose normalized Cmax in po dosed rhesus monkey; assay type: ADME, organism-based, Macaca mulatta; conditions: in vivo
[4] = AUC (0 to 12 hrs) in human at 50 mg, po BID administered on day 1 followed by 2-day wash out period after which dosing continued up to day 11 measured on day 4; assay type: ADME, organism-based; parameters: time < 12 hr, dose 50 mg, route oral; conditions: plasma
In short: (§1)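 Double-blind, placebo-controlled, randomized dose-escalation study in healthy male volunteers, six cohorts of eight (six active, two placebo). Oral dose on day 1, two-day washout, then dosing days 4–11; the 200 mg qd cohort was titrated over days 1–4. Venous blood taken predose and at 0.5–12 h on days 1, 4 and 11; plasma drug measured. τ 12 h (bid), 24 h (qd), 8 h (tid), 6 h (qid).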

[5] = AUC (0 to 12 hrs) in human at 100 mg, po BID administered on day 1 followed by 2-day wash out period after which dosing continued up to day 11 measured on day 4; assay type: ADME, organism-based; parameters: time < 12 hr, dose 100 mg, route oral; conditions: plasma; in short: as §1
[6] = AUC (0 to 12 hrs) in human at 100 mg, po BID administered on day 1 followed by 2-day wash out period after which dosing continued up to day 11 measured on day 11; assay type: ADME, organism-based; parameters: time < 12 hr, dose 100 mg, route oral; conditions: plasma; in short: as §1
[7] = AUC (0 to 12 hrs) in human at 150 mg, po BID administered on day 1 followed by 2-day wash out period after which dosing continued up to day 11 measured on day 11; assay type: ADME, organism-based; parameters: dose 150 mg, time < 12 hr, route oral; conditions: plasma; in short: as §1
[8] = Tmax in human at 175 mg, po QID administered on day 1 followed by 2-days wash out period after which dosing continued up to day 11 measured on day 11; assay type: ADME, organism-based; conditions: in vivo
In short: (§2)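 Double-blind, placebo-controlled, randomized multiple oral dose study in healthy male volunteers (cohorts of eight; six active, two placebo). Dose given on day 1, then a two-day washout, then dosing days 4–11; for the QD arm, subjects were titrated over days 1–4. Venous plasma sampled predose and 0.5, 1, 1.5, 2, 4, 6, 8, 10, 12 h postdose on days 1, 4 and 11. Tmax reported as median (min–max).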

[9] = Apparent half life in human at 50 mg, po BID administered on day 1 followed by 2-day wash out period after which dosing continued up to day 11 measured on day 11; assay type: ADME, organism-based; conditions: in vivo, read-out: t1/2(app) (converted); in short: as §1
[10] = Apparent half life in human at 150 mg, po BID administered on day 1 followed by 2-day wash out period after which dosing continued up to day 11 measured on day 11; assay type: ADME, organism-based; conditions: in vivo, read-out: t1/2(app) (converted); in short: as §1
[11] = Apparent half life in human at titreated po dose administered from day 1 to 4 followed by 200 mg, po QD administered up to day 11 measured on day 11; assay type: ADME, organism-based; conditions: in vivo, read-out: t1/2(app) (converted); in short: as §1
Homo sapiens [12] = assay: Toxicity in human assessed as occurrence of flushing administered as single dose; assay type: organism-based; conditions: in vivo
In short: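 Healthy volunteers scored subject-reported flushing with a flushing symptoms questionnaire after single oral doses and during repeat divided daily dosing.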

Homo sapiens [13] = assay: Antidyslipidemic activity in dyslipidemia patient assessed as change in HDL-c level at 150 mg administered TID during four week study relative to control; assay type: functional
[14] = Cmax in human at 50 mg, po BID administered on day 1 followed by 2-day wash out period after which dosing continued up to day 11 measured on day 1; assay type: ADME, organism-based; parameters: dose 50 mg, route oral; conditions: in vivo
In short: (§3)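 Healthy male volunteers took part in a double-blind, randomized, placebo-controlled dose-escalation study, with cohorts of 8 (6 on drug, 2 on placebo). Each subject got an oral dose on day 1, then a 2-day washout, then dosing on days 4–11. The 200 mg qd group was titrated over days 1–4. Venous plasma was sampled predose and 0.5–12 h postdose on days 1, 4 and 11, and predose on days 5–10 for troughs.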

[15] = Cmax in human at 100 mg, po BID administered on day 1 followed by 2-day wash out period after which dosing continued up to day 11 measured on day 1; assay type: ADME, organism-based; parameters: dose 100 mg, route oral; conditions: in vivo; in short: as §1
[16] = Cmax in human at 150 mg, po BID administered on day 1 followed by 2-day wash out period after which dosing continued up to day 11 measured on day 1; assay type: ADME, organism-based; parameters: dose 150 mg, route oral; conditions: in vivo; in short: as §1
[17] = Cmax in human at titreated po dose administered from day 1 to 4 followed by 200 mg, po QD administered up to day 11 measured on day 4; assay type: ADME, organism-based; parameters: dose 200 mg, route oral; conditions: in vivo; in short: as §3
[18] = Cmax in human at titreated po dose administered from day 1 to 4 followed by 200 mg, po QD administered up to day 11 measured on day 11; assay type: ADME, organism-based; parameters: dose 200 mg, route oral; conditions: in vivo; in short: as §3
[19] = Cmax in human at 175 mg, po QID administered on day 1 followed by 2-days wash out period after which dosing continued up to day 11 measured on day 11; assay type: ADME, organism-based; parameters: dose 175 mg, route oral; conditions: in vivo; in short: as §3
[20] = Cmin in human at 100 mg, po BID administered on day 1 followed by 2-day wash out period after which dosing continued up to day 11 measured on day 11 at 12 hrs; assay type: ADME, organism-based; conditions: in vivo, read-out: Cmin
In short: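 Healthy male volunteers, double-blind placebo-controlled randomized dose escalation; cohorts of eight (six active, two placebo). Oral dose on day 1, two-day washout, then dosing days 4–11. Venous blood predose and 0.5, 1, 1.5, 2, 4, 6, 8, 10, 12 h postdose on days 1, 4 and 11 for plasma drug; dosing interval (τ) 12 h for BID, 8 h for TID; Ctrough taken at end of interval.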

[21] = Cmin in human at 150 mg, po TID administered on day 1 followed by 2-days wash out period after which dosing continued up to day 11 measured on day 11 at 8 hrs; assay type: ADME, organism-based; conditions: in vivo, read-out: Cmin; in short: as §3
[22] = Cmin in human at 175 mg, po QID administered on day 1 followed by 2-days wash out period after which dosing continued up to day 11 measured on day 11 at 6 hrs; assay type: ADME, organism-based; conditions: in vivo, read-out: Cmin; in short: as §3
[23] = Tmax in human at 50 mg, po BID administered on day 1 followed by 2-day wash out period after which dosing continued up to day 11 measured on day 11; assay type: ADME, organism-based; conditions: in vivo; in short: as §2
[24] = Tmax in human at 100 mg, po BID administered on day 1 followed by 2-day wash out period after which dosing continued up to day 11 measured on day 11; assay type: ADME, organism-based; conditions: in vivo; in short: as §2
[25] = Tmax in human at 150 mg, po BID administered on day 1 followed by 2-day wash out period after which dosing continued up to day 11 measured on day 11; assay type: ADME, organism-based; conditions: in vivo; in short: as §2
[26] = Tmax in human at 150 mg, po TID administered on day 1 followed by 2-days wash out period after which dosing continued up to day 11 measured on day 4; assay type: ADME, organism-based; conditions: in vivo; in short: as §2

Chain of Cytochrome P450 2D6 (P10635 whole entry): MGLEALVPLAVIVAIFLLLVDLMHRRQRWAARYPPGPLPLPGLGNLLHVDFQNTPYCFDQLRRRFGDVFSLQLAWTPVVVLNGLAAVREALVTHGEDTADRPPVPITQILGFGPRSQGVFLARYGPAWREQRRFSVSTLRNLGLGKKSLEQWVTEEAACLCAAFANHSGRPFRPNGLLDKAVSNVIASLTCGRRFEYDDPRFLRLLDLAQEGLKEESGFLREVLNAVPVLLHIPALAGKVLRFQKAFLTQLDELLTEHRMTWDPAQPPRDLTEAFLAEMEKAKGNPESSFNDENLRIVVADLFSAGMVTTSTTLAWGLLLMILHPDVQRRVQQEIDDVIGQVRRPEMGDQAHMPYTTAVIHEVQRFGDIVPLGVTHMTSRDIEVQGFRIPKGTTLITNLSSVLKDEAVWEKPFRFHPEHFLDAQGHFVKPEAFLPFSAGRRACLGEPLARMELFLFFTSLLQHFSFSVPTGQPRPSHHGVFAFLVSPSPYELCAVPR
Chain of Hydroxycarboxylic acid receptor 3 (Homo sapiens) (P49019 whole entry): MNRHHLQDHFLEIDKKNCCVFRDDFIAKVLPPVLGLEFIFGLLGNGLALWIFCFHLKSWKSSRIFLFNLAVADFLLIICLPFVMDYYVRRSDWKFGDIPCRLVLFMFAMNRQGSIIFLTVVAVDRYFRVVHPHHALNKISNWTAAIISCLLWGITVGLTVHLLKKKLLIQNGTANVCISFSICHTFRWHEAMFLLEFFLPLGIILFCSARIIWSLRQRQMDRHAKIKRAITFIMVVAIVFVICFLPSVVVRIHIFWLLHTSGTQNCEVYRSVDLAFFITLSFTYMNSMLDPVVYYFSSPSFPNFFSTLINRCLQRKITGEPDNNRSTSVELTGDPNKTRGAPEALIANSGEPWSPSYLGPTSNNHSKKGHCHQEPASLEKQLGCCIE

In the case of `O=C(O)c1n[nH]c2c1C[C@H]1C[C@@H]21`, the Activity [1] is reported as “inactive”, the Activity (Cytochrome P450 2D6) is reported as “Not Active” and the Activity (Cytochrome P450 2C9) is reported as “Not Active”. The half-life [2] was 8.7 h, the Cmax/dose (Rattus norvegicus) was 3.7 µM·kg/mg and the clearance [3] was 3.1 mL/min/kg. For the same molecule, the Cmax/dose (Rhesus monkey) was 5.1 µM·kg/mg, the AUC at 12 h [4] was 0.0261 µM·h and the AUC at 12 h [5] was 0.0657 µM·h. The AUC at 12 h [6] was 0.0611 µM·h, the AUC at 12 h [7] was 0.0788 µM·h and the Tmax [8] was 0.75 h. The half-life [9] was 1.9 h, the half-life [10] was 8.9 h and the half-life [11] was 4.6 h. The Activity (Homo sapiens [12]) was “Dose-dependent effect”, the Activity (Homo sapiens [13]) was 4.6% and the Cmax [14] was 12.3 nM. For the same molecule, the Cmax [15] was 31.5 nM, the Cmax [16] was 41.2 nM and the Cmax [17] was 56.3 nM. The Cmax [18] was 49.8 nM, the Cmax [19] was 56 nM and the concentration at 12 h [20] was 0.104 nM. It also gave a concentration at 8 h [21] of 0.708 nM, a concentration at 6 h [22] of 2.86 nM and a Tmax [23] of 0.5 h. For the same molecule, the Tmax [24] was 0.5 h, the Tmax [25] was 1 h and the Tmax [26] was 0.5 h.
